Data from article PMC10694180 (Heliyon, 2023).
“Also recorded” adds a separate entry of the source. Where two headings read alike, the source gives them in different places.

Tests used:
[1] = test system: hypoxia induced ID8 mouse ovarian epithelial cell line; test: MTT assay, hypoxia induced ovarian cancer cell line ID8; format: cell-based; conditions: for inhibition of cell proliferation: ID8 cells, 50 μM concentration; for IC50: 72 h
In short: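 Hypoxia-induced mouse ID8 ovarian epithelial cells were seeded in 96-well plates and exposed to test compound or control. MTT was added 72 h after drug addition, and the resuspended formazan was read by absorbance. Growth inhibition (%) = [1 − (A/B)] × 100, where A is treated wells and B is control wells; n = 3.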

[2] = target: Hypoxia-inducible factor 1-alpha (HIF-1α) (Mus musculus, UniProt Q61221); test: Quantitative HIF-1α inhibitory assay; format: cell-based; conditions: ELISA, cell extracts, 50 μM concentration (Fig. 3)
In short: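 Mouse HIF-1α quantified with a simple-step ELISA kit run per the manufacturer. Cell lysate concentrates from fresh material were added to wells coated with double-stranded DNA carrying HIF-1α-binding HREs. Bound HIF-1α was detected with a primary mouse anti-HIF-1α antibody and a labelled secondary anti-mouse antibody, and absorbance was read at 450 nm.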

[3] = Solubility data of synthesized compounds; format: physicochemical; conditions: solvents: DMSO, ethanol, ethanolic water
[4] = read-out: IC50 (μM), viability of Ovarian cancer cell lines ID8, hypoxia induced ID8, MTT, n = 3
[5] = Mus musculus, Epithelial cell, read-out: IC50 (μM), viability of Ovarian cancer cell lines ID8, hypoxia induced ID8, MTT, 72 h, n = 3

Chain of Hypoxia-inducible factor 1-alpha (HIF-1α) (Q61221 whole entry): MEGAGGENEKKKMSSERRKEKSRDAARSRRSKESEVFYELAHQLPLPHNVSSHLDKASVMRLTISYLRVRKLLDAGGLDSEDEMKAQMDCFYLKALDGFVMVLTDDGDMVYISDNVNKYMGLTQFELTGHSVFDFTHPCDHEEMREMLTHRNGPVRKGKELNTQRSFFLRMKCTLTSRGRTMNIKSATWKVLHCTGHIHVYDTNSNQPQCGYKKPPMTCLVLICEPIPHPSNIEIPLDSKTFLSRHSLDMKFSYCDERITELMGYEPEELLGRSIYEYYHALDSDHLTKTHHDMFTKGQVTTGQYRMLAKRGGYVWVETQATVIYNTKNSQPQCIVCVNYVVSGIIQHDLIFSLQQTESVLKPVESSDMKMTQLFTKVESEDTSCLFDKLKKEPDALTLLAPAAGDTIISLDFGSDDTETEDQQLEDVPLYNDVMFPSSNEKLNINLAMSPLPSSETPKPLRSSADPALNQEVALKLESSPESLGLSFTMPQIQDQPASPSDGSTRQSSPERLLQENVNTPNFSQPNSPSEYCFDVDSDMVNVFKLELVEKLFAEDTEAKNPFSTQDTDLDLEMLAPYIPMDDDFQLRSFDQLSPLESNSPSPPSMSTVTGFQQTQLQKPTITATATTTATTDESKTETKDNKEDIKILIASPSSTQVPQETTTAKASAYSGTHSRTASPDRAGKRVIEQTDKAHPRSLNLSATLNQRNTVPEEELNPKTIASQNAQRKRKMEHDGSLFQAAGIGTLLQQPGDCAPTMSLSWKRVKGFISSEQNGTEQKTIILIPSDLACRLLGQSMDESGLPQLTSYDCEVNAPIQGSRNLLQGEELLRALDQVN

For `N.N.[Cl][Pt][Cl]` [Cisplatin, reference compound], the “inhibition of cell proliferation” value [1] was 60%, the IC50 [1, 4] was 8.5 ± 0.23 µM and the IC50 ([1]; read-out: IC50 (μM), viability of Ovarian cancer cell lines ID8, hypoxia induced ID8, MTT, n = 3, listed as cisplatin) was 8.5 µM.

In the case of `O=C(CN1CCOCC1)N1CCOCC1` [Compound 1a, 1,2-di (morpholin-4-yl) ethanone], the IC50 [1, 5] is reported as 23.9 ± 0.61 µM.

In the case of `O=C(CN1CCCC1)N1CCOCC1` [Compound 1b, 1-(morpholin-4-yl)-2-(pyrrolidin-1-yl) ethanone], the IC50 [1, 5] is reported as 14.8 ± 0.7 µM.

For `O=C(CNc1ccccn1)N1CCOCC1` [Compound 1c, 1-(morpholin-4-yl)-2-(pyridin-2-ylamino) ethanone], the “inhibition of HIF-1α” value [2] was “significant inhibitory effects; also recorded: optimal activity; also recorded: promising activities” and the IC50 [1, 5] was 15.7 ± 0.64 µM.

With `COc1cccc(NCC(=O)N2CCOCC2)c1` [Compound 1d, 2-[(3-methoxyphenyl)amino]-1-(morpholin-4-yl) ethanone] the “inhibition of HIF-1α” value [2] was “lesser inhibition” and the IC50 [1, 5] was 25.3 ± 0.82 µM.

With `COc1ccc(NCC(=O)N2CCOCC2)cc1` [Compound 1e, 2-[(4-methoxyphenyl)amino]-1-(morpholin-4-yl)ethanone] the IC50 [1, 5] was 26.4 ± 0.72 µM.

Work on `COc1ccccc1NCC(=O)N1CCOCC1` [Compound 1f, 2-[(2-methoxyphenyl)amino]-1-(morpholin-4-yl) ethanone] yielded an IC50 [1, 5] of 158.4 ± 0.66 µM.

With `O=C(COc1ccccc1)N1CCOCC1` [Compound 1g, 1-(morpholin-4-yl)-2-phenoxyethanone] the IC50 [1, 5] was 146.1 ± 0.56 µM and the solubility [3] was “only soluble in DMSO”.

In the case of `O=C(CNc1ccc(F)cc1)N1CCOCC1` [Compound 1h, 2-[(4-fluorophenyl)amino]-1-(morpholin-4-yl) ethanone], the “inhibition of HIF-1α” value [2] is reported as “significant inhibitory effects; also recorded: optimal activity; also recorded: good inhibition”, the “inhibition of cell proliferation” value [1] is reported as “maximum inhibition” and the IC50 [1, 5] is reported as 9.4 µM. For the same compound, the IC50 [1, 4] was 9.41 ± 0.73 µM.

In the case of `Cc1ccc(C(C)C)c(OCC(=O)N2CCOCC2)c1` [Compound 1i, 2-[5-methyl-2-(propan-2-yl)phenoxy]-1-(morpholin-4-yl) ethanone], the “inhibition of HIF-1α” value [2] is reported as “significant inhibitory effects; also recorded: optimal activity; also recorded: good inhibition”, the “inhibition of cell proliferation” value [1] is reported as “maximum inhibition” and the IC50 [1, 5] is reported as 11.2 ± 0.22 µM.

With `O=C(CNCc1ccc(Cl)cc1)N1CCOCC1` [Compound 1j, 2-[(4-chlorobenzyl)amino]-1-(morpholin-4-yl) ethanone] the IC50 [1, 5] was 21.49 ± 0.11 µM and the solubility [3] was “only soluble in DMSO”.

With `O=C(CNCc1ccc(F)cc1)N1CCOCC1` [Compound 1k, 2-[(4-fluorobenzyl)amino]-1-(morpholin-4-yl) ethanone] the IC50 [1, 5] was 64.2 ± 0.88 µM.

`O=C(CNc1nnc(-c2ccccc2)o1)N1CCOCC1` [Compound 1l, 1-(morpholin-4-yl)-2-[(5-phenyl-1,3,4-oxadiazol-2-yl)amino] ethanone] gave an IC50 [1, 5] of 15.6 µM, an inhibition at 50 µM ([1]; Mus musculus, ID8, read-out: inhibition of cell proliferation) of 60% and an IC50 [1, 4] of 15.6 ± 0.77 µM.

Work on `O=C(CSc1nc2ccccc2s1)N1CCOCC1` [Compound 1m, 2-(1,3-benzothiazol-2-ylsulfanyl)-1-(morpholin-4-yl) ethanone] yielded an IC50 [1, 5] of 32.4 ± 0.67 µM.

For `O=C(CNCc1ccccc1)N1CCOCC1` [Compound 1n, 2-(benzylamino)-1-(morpholin-4-yl) ethanone], the IC50 [1, 5] was 47.9 ± 0.75 µM and the solubility [3] was “only soluble in DMSO”.
